In ChEMBL document CHEMBL1128707, “Novel thiazole based heterocycles as inhibitors of LFA-1/ICAM-1 mediated cell adhesion” (J Med Chem, 1995):

Legend:
[1] = biological target: Intercellular adhesion molecule (ICAM-1), Integrin alpha-L/beta-2 (Homo sapiens) (UniProt P20701+P05362+P05107); test: Inhibition of HL-60 cell adhesion mediated by interaction of LFA-1 and ICAM-1; assay type: functional, cell-based; parameters: concentration or dose not given beside the values; conditions: concentration not given here
How it was run: (§1)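 HL60 cells (LFA-1 positive, Mac-1 negative by FACS) were fluorochrome-labeled and added to immunoaffinity-purified recombinant soluble ICAM-1 immobilized on plastic. Incubation was 40 min at 37 °C, and nonadherent cells were washed off. Adherence was read on a fluorescence concentration analyzer. Values are IC50 (μM) or % inhibition at 10 μM, each from one assay run in five replicates.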

[2] = biological target: T1, Intercellular adhesion molecule (ICAM-1), Integrin alpha-L/beta-2 (Homo sapiens, UniProt P05107+P05362+P20701); test: Inhibition of HL-60 cell adhesion to purified ICAM-1 by LFA-1; assay type: functional, cell-based; how it was run: as §1
HL-60 [3] = test: The concentration of compound required to inhibit 50% interaction (IC50 ) was measured on LFA-1/ICAM-1 mediated cells using cell/cell adherence assay on the HL60/U937 test system; assay type: functional, cell-based; conditions: Homo sapiens
Integrin alpha-M/beta-2 = Integrin alpha-M/beta-2 (Homo sapiens, UniProt P05107+P11215); test: Inhibition of neutrophil cell Mac-1 mediated adhesion to purified ICAM-1, no effect up to 20 […]; assay type: functional, cell-based
[4] = biological target: T1, Intercellular adhesion molecule (ICAM-1), Integrin alpha-L/beta-2; test: Inhibition of LFA-1 mediated HL60 cell adhesion to ICAM-1; assay type: cell-based, HL-60; how it was run: as §1
[5] = The inhibitory activity was measured on VLA-4/VCAM-1 mediated cells using cell/cell adherence assay on the Ramos/IL-1beta HUVEC test system; no effect up to 20 pM; assay type: functional, cell-based; conditions: in the assay text read “20 µM” for “20 pM”
How it was run: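 Cell/cell adhesion used VLA-4-expressing Ramos B lymphoblastoid cells and HUVEC stimulated overnight with IL-1β to express VCAM-1. Adherence was quantified by fluorescence.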

HL-60 [6] = test: The inhibitory activity was measured on sLex/E-selectin mediated cells using cell/cell adherence assay on the HL60/IL-1beta HUVEC test system; no effect up to 20 µM; conditions: Homo sapiens

T1 sequence (P20701 whole entry): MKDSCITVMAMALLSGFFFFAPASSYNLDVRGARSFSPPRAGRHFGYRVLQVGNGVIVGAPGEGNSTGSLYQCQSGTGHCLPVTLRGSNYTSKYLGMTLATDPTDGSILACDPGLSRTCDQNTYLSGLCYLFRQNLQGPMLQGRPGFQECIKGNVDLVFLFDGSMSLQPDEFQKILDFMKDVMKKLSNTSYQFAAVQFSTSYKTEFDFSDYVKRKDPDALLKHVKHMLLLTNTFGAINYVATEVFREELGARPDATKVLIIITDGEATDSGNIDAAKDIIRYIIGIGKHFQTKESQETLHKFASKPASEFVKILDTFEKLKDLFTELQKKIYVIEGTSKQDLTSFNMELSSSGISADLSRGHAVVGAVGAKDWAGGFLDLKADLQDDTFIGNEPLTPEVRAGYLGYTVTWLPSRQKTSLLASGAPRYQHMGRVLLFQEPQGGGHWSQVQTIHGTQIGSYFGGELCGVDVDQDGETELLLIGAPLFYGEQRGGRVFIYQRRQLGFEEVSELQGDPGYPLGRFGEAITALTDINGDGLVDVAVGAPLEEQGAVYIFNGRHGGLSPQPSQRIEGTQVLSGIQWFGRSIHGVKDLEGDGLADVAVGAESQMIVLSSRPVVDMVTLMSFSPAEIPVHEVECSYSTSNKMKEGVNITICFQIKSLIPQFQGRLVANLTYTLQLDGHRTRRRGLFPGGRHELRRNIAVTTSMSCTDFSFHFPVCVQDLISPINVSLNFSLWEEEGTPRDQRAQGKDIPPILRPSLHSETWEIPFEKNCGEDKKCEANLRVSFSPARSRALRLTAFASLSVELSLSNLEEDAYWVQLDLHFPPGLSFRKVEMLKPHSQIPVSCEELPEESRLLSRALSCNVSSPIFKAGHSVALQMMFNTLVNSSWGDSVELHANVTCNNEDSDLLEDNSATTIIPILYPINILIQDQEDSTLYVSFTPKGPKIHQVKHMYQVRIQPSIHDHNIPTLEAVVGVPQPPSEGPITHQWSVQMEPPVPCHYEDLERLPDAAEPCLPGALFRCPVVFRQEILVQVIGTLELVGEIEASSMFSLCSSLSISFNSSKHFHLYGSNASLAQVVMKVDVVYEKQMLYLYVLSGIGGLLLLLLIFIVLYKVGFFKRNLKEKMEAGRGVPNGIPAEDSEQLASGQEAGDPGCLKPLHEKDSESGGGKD
T1 sequence (P05362 whole entry): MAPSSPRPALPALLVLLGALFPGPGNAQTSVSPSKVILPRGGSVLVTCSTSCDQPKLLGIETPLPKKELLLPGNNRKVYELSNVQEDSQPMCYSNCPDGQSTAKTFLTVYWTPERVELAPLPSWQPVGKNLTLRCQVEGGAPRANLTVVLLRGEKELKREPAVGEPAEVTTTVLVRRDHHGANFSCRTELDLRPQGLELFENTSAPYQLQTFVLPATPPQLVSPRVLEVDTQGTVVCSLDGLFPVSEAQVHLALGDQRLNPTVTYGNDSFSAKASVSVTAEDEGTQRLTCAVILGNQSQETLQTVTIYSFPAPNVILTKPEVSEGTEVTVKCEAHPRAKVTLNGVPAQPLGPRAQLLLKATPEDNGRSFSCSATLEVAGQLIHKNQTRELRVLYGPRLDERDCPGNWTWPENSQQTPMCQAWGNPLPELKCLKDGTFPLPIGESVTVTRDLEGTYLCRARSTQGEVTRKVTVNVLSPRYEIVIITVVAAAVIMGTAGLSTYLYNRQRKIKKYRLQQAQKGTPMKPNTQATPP
T1 sequence (P05107 whole entry): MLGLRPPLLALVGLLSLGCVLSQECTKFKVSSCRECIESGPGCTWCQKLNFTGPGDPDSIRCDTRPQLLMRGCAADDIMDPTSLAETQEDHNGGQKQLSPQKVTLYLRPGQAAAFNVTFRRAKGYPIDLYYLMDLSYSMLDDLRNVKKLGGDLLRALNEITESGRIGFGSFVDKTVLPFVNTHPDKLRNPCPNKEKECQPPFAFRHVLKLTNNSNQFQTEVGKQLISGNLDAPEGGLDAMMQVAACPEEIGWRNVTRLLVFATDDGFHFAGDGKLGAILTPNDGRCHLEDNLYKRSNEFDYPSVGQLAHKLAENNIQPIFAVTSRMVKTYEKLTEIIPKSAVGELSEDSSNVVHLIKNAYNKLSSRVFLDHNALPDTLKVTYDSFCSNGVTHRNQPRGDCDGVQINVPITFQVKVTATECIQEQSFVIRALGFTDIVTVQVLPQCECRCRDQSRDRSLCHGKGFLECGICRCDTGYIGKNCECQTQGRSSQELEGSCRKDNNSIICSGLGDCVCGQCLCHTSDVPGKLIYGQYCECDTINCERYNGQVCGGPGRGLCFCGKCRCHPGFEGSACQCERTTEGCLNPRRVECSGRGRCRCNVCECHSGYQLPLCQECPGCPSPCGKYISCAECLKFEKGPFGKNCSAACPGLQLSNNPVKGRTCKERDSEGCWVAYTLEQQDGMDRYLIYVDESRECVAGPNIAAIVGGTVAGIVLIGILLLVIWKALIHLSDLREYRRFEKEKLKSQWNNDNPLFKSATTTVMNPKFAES
Integrin alpha-M/beta-2, sequence (P05107 23-769 limits assumed, other chains not shown): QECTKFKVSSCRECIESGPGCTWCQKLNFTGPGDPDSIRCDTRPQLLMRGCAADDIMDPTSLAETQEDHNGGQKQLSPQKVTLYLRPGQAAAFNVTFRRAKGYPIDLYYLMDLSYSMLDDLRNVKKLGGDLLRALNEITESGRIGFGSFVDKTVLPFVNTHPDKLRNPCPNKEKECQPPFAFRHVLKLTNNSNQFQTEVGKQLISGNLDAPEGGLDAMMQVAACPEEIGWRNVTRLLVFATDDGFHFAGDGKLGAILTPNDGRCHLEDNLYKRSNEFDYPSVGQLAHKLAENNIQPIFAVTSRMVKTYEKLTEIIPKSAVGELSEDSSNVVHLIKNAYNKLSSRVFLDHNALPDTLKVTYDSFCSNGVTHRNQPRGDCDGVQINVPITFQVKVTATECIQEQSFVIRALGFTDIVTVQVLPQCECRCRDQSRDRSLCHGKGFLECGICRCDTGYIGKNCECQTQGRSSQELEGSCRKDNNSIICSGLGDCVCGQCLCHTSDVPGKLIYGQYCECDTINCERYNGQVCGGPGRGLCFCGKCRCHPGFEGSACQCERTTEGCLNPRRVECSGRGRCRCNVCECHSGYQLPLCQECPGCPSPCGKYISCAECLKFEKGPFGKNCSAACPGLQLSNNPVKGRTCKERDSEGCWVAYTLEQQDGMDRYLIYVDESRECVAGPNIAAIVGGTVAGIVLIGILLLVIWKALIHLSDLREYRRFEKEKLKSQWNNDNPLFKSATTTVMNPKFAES

| inhibition [1] | SMILES | other results |
| --- | --- | --- |
| 0% | Cc1c(C(=O)NCCCCCO)cnn1-c1nc(-c2cccc(C(F)(F)F)c2)cs1 | – |
| 48% | COCCCNC(=O)c1cnn(-c2nc(-c3cccc(C(F)(F)F)c3)cs2)c1C | – |
| 7% | Cc1ccc(-c2csc(-n3ncc(C(=O)NCCCO)c3C)n2)cc1 | – |
| 5% | Cc1c(C(=O)NCCCO)cnn1-c1nc(-c2ccccc2)cs1 | – |
| 25% | Cc1c(C(=O)OCCCO)cnn1-c1nc(-c2cccc(C(F)(F)F)c2)cs1 | – |
| 5% | O=C(NCCCO)c1cnn(-c2nc(-c3cccc(C(F)(F)F)c3)cs2)c1C(F)(F)F | – |
| 10% | CCc1c(C(=O)NCCCN2CCCC2=O)cnn1-c1nc(-c2cccc(C(F)(F)F)c2)cs1 | – |
| 20% | Cc1c(C(=O)NCCCO)cnn1-c1nc(-c2cccc(Cl)c2)cs1 | – |
| – | CCc1c(C(=O)NCCCO)cnn1-c1nc(-c2cccc(C(F)(F)F)c2)cs1 | IC50 [2]: 3 µM |
| 34% | CCc1c(C(=O)NCCCn2ccnc2)cnn1-c1nc(-c2cccc(C(F)(F)F)c2)cs1 | – |
| 0% | CCOC(=O)CCCNC(=O)c1cnn(-c2nc(-c3cccc(C(F)(F)F)c3)cs2)c1C | – |
| 51% | Cc1c(C(=O)NCCCCO)cnn1-c1nc(-c2cccc(C(F)(F)F)c2)cs1 | – |
| – | Cc1c(C(=O)NCCCO)cnn1-c1nc(-c2cccc(C(F)(F)F)c2)cs1 | IC50 (HL-60 [3]): 5 µM; IC50 [2]: 5 µM; IC50 (Integrin alpha-M/beta-2): No effect; IC50 [4]: 5 µM; IC50 [5]: No effect; IC50 (HL-60 [6]): No effect |
| 26% | CCCc1c(C(=O)NCCCO)cnn1-c1nc(-c2cccc(C(F)(F)F)c2)cs1 | – |
| 0% | COc1cc(-c2csc(-n3ncc(C(=O)NCCCO)c3C)n2)cc(OC)c1OC | – |
